Here are results for four molecules from ChEMBL document CHEMBL3526043, “Application of quantitative NMR in pharmacological evaluation of biologically generated metabolites: implications in drug discovery” (Drug Metab Dispos, 2011).

Structures are written as SMILES.

Usually clearance stands for the volume of plasma or blood freed of the substance per unit of time. One may read the AUC(0-inf) as the area under the concentration-time curve extrapolated to infinity.

Data set [1] addresses Phosphatidylinositol 4,5-bisphosphate 3-kinase catalytic subunit gamma isoform (Homo sapiens) (UniProt P48736). Put plainly: Binding affinity to PI3K-gamma (unknown origin) by fluorescence polarization assay.
Data set [2] has as its target Phosphatidylinositol 4,5-bisphosphate 3-kinase catalytic subunit alpha isoform (Homo sapiens) (UniProt P42336). The data set is described as follows: Binding affinity to PI3K-alpha (unknown origin) by fluorescence polarization assay.
Data set [3] concerns the target Serine/threonine-protein kinase mTOR (Homo sapiens) (UniProt P42345). The data set is described as follows: Binding affinity to mTOR (unknown origin) by DELFIA.
In data set [4] the test system is Liver microsome. The data set is described as follows: Drug level in human liver microsomes treated with 1-(4-(4-(3-oxa-8-azabicyclo[3.2.1]octan-8-yl)-6-morpholino-1,3,5-triazin-2-yl)phenyl)-3-(pyridin-4-yl)urea by NMR analysis. The data set is classed as ADME. In outline: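 Metabolite isolated from the human liver microsome incubation and quantified by 1H NMR. A calibration curve was built from parent-compound spectra at 5 concentrations, using the averaged integration of aromatic protons (δ 8.37, 8.30, 7.55, 7.44). Metabolite concentration was read from that curve; spectra were referenced to residual solvent.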

Data set [5] deals with Liver microsome. Put plainly: Drug level in human liver microsomes treated with 1-(4-(4-(3-oxa-8-azabicyclo[3.2.1]octan-8-yl)-6-morpholino-1,3,5-triazin-2-yl)phenyl)-3-(pyridin-4-yl)urea at 0.02 mM after 60 mins by LC-MS analysis. The data set is classed as ADME. To be noted: 1 h, 20 µM. Put shortly:
(§1)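 Human liver microsomes at 1 mg/mL protein with substrate at 0.02 mM, 5 mM NADPH and 8 mM MgCl2 in 0.1 M potassium phosphate, pH 7.4. Incubated at 37 °C for 60 min. Stopped with 2% formic acid in acetonitrile and centrifuged. Metabolite isolated by semi-preparative C18 HPLC, then characterised by LC/MS (C18, acetonitrile/5 mM ammonium acetate gradient) and NMR.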

Data set [6] in a line: Drug level in cynomolgus monkey liver microsomes treated with 1-(4-(4-(3-oxa-8-azabicyclo[3.2.1]octan-8-yl)-6-morpholino-1,3,5-triazin-2-yl)phenyl)-3-(pyridin-4-yl)urea at 0.02 mM after 60 mins by LC-MS analysis. The class given is ADME, Macaca fascicularis. To be noted: 1 h, 20 µM. (In general: Liver microsomes are vesicles of endoplasmic reticulum, rich in cytochrome P450 enzymes.)

The nature of data set [7]: Systemic clearance in Sprague-Dawley rat at 2 mg/kg, iv administered as bolus dose. The class given is ADME, organism-based. Further details: dose 2 mg/kg, route intravenous. To be noted: in vivo. In outline:
(§2)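 Male Sprague-Dawley rats (n=3 per group), jugular/femoral cannulated, fed. Single IV bolus of 2 mg/kg in 5% dextrose/0.5% lactic acid, pH 3.5, at 1 mL/kg. Jugular blood sampled 0–1440 min into EDTA. Plasma measured by LC/MS/MS (LOQ 1 ng/mL, BLQ set to zero). Non-compartmental analysis with linear trapezoidal AUC; CL = Dose/AUC0-∞, Vdss = MRT·CL, t1/2 = 0.693/λ.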

Another data set deals with Rattus norvegicus. Put plainly: Drug level in Sprague-Dawley rat at 2 mg/kg, iv. To be noted: in vivo.
Data set [8] concerns Liver microsome. The data set is described as follows: Drug metabolism in human liver microsomes assessed as (1R,5R,6R)-1-(4-(4-(6-hydroxy-3-oxa-8-azabicyclo[3.2.1]octan-8-yl)-6-morpholino-1,3,5-triazin-2-yl)phenyl)-3-(pyridin-4-yl)urea formation at 0.02 mM after 60 mins by 1H-13C-HSQC spectra analysis. The following applies: 20 µM.
In data set [9] the test system is Liver microsome. Put plainly: Drug metabolism in human liver microsomes assessed as (1R,5R,6R)-1-(4-(4-(6-hydroxy-3-oxa-8-azabicyclo[3.2.1]octan-8-yl)-6-morpholino-1,3,5-triazin-2-yl)phenyl)-3-(pyridin-4-yl)urea formation at 0.02 mM after 60 mins by 1H-13C-HSQC spectra analysis. The data set is classed as ADME. To be noted: 20 µM. In outline: (§3)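 Parent at 0.02 mM was incubated with human liver microsomes (1 mg/mL protein) in 0.1 M potassium phosphate pH 7.4 with 5 mM NADPH and 8 mM MgCl₂, at 37 °C for 60 min. Reactions were quenched with 2% formic acid in acetonitrile and the metabolite isolated by semi-preparative C18 HPLC. Identity was checked by LC/MS on C18 with an acetonitrile/5 mM ammonium acetate gradient.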

The nature of data set [10]: Drug metabolism in cynomolgus monkey liver microsomes assessed as (rac)-1-(4-(4-(6-hydroxy-3-oxa-8-azabicyclo[3.2.1]octan-8-yl)-6-morpholino-1,3,5-triazin-2-yl)phenyl)-3-(pyridin-4-yl)urea formation at 0.02 mM after 60 mins by LC-MS analysis. The class given is ADME, Macaca fascicularis. The following applies: 1 h, 20 µM.
Data set [11] is described as follows: Volume of distribution at steady state in Sprague-Dawley rat at 2 mg/kg, iv administered as bolus dose. The data set is classed as ADME, organism-based. Further details: dose 2 mg/kg, route intravenous. To be noted: in vivo, read-out: Vdss. In outline: as §2
Data set [12] can be described thus: Elimination half life in Sprague-Dawley rat at 2 mg/kg, iv administered as bolus dose. Further details: dose 2 mg/kg, route intravenous. The following applies: in vivo, read-out: beta t1/2 (converted). The class given is ADME, organism-based. Put shortly: as §2
Data set [13] relates to Liver microsome. The data set is described as follows: Drug metabolism in human liver microsomes assessed as (rac)-1-(4-(4-(6-hydroxy-3-oxa-8-azabicyclo[3.2.1]octan-8-yl)-6-morpholino-1,3,5-triazin-2-yl)phenyl)-3-(pyridin-4-yl)urea formation at 0.02 mM after 60 mins by LC-MS analysis. The data set is classed as ADME. The following applies: 1 h, 20 µM. In outline: as §3

The nature of data set [14]: AUC (0 to infinity) in Sprague-Dawley rat at 2 mg/kg, iv administered as bolus dose. To be noted: plasma. Further details: time infinity, dose 2 mg/kg, route intravenous. The data set is classed as ADME, organism-based. Put shortly:
as §2

Data set [15] in a line: Drug metabolism in cynomolgus monkey liver microsomes assessed as hydroxylated product formation after 60 mins by LC-MS analysis. The class given is ADME, Macaca fascicularis. The following applies: 1 h. In outline:
(§4)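 Single enantiomers incubated with male rat, cynomolgus monkey or human liver microsomes (1 mg/mL) plus cytosol (2 mg/mL). Cofactors: NADPH 5 mM, MgCl2 8 mM, GSH 2 mM and UDPGA 2 mM, in 0.1 M phosphate, pH 7.4, at 37 °C for 60 min. Precipitated with 2% formic acid in acetonitrile, dried, reconstituted, and analysed by LC/MS (C18, 10–40% acetonitrile/5 mM ammonium acetate).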

A short description of data set [16]: Retention time of the compound by HPLC analysis. The class given is physicochemical.
Data set [17] has as its system Liver microsome. Put plainly: Drug metabolism in human liver microsomes assessed as hydroxylated product formation after 60 mins by LC-MS analysis. The class given is ADME. To be noted: 1 h. Put shortly: as §4
The subject of data set [18] is Liver microsome. The data set is described as follows: Drug level in human liver microsomes treated with 1-(4-(4-(3-oxa-8-azabicyclo[3.2.1]octan-8-yl)-6-morpholino-1,3,5-triazin-2-yl)phenyl)-3-(pyridin-4-yl)urea at 0.02 mM after 60 mins by 1H-13C-HSQC spectra analysis. The class given is ADME. To be noted: 20 µM. Put shortly: as §1
Data set [19] relates to Liver microsome. The data set is described as follows: Drug metabolism in Sprague-Dawley rat liver microsomes assessed as hydroxylated product formation after 60 mins by LC-MS analysis. The following applies: 1 h. The class given is ADME. Put shortly:
as §4

Phosphatidylinositol 4,5-bisphosphate 3-kinase catalytic subunit gamma isoform (Homo sapiens), sequence (P48736 whole entry, looked up, canonical isoform): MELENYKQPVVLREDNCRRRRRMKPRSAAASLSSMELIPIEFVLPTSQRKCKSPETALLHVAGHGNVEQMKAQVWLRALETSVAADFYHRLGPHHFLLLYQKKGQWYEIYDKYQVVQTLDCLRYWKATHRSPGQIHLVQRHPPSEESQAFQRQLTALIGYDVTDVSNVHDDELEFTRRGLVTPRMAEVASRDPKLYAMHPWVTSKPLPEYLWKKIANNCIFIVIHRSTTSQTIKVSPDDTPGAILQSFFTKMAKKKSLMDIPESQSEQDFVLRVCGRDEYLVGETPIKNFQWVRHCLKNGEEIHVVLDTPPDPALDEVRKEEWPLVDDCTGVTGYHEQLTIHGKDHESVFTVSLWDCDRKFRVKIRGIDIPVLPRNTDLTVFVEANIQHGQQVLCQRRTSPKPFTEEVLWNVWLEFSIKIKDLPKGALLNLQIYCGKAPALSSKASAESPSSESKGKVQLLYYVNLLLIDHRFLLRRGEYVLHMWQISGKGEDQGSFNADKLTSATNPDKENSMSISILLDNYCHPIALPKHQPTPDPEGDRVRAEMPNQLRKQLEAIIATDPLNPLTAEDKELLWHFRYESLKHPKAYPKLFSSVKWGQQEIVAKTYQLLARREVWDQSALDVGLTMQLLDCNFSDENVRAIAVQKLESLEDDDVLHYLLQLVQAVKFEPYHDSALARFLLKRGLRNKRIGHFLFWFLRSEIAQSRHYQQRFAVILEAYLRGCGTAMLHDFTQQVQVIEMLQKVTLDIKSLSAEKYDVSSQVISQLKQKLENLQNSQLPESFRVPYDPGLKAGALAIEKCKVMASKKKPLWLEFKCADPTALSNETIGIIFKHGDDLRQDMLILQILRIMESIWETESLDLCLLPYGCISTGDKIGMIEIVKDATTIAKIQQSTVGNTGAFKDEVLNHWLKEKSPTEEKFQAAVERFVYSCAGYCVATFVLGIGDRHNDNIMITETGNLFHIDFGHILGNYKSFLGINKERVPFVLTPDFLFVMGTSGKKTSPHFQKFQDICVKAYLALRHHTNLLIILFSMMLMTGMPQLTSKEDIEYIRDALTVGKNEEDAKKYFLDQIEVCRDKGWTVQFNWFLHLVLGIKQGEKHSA
Phosphatidylinositol 4,5-bisphosphate 3-kinase catalytic subunit alpha isoform (Homo sapiens), sequence (P42336 whole entry, canonical isoform): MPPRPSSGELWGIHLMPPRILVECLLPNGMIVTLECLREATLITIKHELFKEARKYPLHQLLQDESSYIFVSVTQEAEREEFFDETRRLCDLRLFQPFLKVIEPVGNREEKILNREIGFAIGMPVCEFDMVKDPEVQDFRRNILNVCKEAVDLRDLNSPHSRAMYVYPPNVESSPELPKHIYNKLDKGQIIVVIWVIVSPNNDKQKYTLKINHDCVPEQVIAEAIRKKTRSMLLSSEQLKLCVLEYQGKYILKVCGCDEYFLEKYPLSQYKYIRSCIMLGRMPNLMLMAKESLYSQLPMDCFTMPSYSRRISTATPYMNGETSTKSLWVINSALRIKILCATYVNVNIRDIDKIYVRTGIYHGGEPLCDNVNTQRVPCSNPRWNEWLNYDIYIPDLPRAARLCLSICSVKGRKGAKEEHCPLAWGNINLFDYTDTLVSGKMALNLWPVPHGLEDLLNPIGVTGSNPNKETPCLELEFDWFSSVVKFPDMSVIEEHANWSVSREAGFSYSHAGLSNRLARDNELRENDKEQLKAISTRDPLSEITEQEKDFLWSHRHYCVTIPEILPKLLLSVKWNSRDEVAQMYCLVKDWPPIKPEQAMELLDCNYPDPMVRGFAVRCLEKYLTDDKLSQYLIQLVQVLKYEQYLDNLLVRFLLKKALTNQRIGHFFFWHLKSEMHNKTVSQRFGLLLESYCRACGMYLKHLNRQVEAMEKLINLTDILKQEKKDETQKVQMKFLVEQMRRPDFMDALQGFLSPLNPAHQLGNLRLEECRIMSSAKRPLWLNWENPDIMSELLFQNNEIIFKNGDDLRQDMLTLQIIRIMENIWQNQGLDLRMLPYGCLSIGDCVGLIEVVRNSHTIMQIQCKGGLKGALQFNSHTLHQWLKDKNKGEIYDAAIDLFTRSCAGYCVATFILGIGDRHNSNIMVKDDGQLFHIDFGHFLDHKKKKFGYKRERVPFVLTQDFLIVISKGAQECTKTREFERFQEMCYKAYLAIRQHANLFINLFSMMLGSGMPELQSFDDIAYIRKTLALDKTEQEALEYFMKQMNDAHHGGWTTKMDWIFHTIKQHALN

Consider `O=C(Nc1ccncc1)Nc1ccc(-c2nc(N3CCOCC3)nc(N3C4COCC3C(O)C4)n2)cc1` (racemic), for which the Activity was 33 nM in [1], 4 nM in data set [2] and 0.8 nM in [3]. For the same molecule, in the data set on Liver microsome [4], the Drug uptake was 1.72 mM. For the same molecule, the Drug metabolism entry (with Liver microsome [5]; in [6]) was “metabolite_detected” throughout.
Regarding `O=C(Nc1ccncc1)Nc1ccc(-c2nc(N3CCOCC3)nc(N3C4CCC3COC4)n2)cc1` [PKI-179], in data set [7], the clearance was 38.3 mL/min/kg. Moreover, the figures for the Activity in [1], in [2] and in data set [3] were 51 nM, 8 nM and 0.5 nM, respectively. In addition, the Drug uptake entry in the data set on Rattus norvegicus is recorded as “metabolite_not_detected”. The Drug metabolism result (in the data set on Liver microsome [8]; in the data set on Liver microsome [9]; in [10]; with Liver microsome [13]) was “metabolite_detected” in each case. The Vd in data set [11] was found to be 2.4 L/kg. In addition, the half-life in data set [12] was 54 min. For the same molecule, the area under the curve AUC(0-inf) in data set [14] worked out at 867 ng·h/mL.
With `O=C(Nc1ccncc1)Nc1ccc(-c2nc(N3CCOCC3)nc(N3[C@H]4COC[C@@H]3[C@H](O)C4)n2)cc1`, the Drug metabolism result in [15] was “metabolite_not_detected”; in the data set on Liver microsome [17] it was “metabolite_not_detected”; in the data set with Liver microsome [18], “metabolite_detected”. Moreover, in data set [7], the clearance is 107 mL/min/kg. Further, the Activity amounted to 50 nM in data set [1] and 4 nM in data set [2]. The Drug uptake entry in the data set on Rattus norvegicus is reported as “metabolite_not_detected”. Further, the Vd in data set [11] stood at 1.5 L/kg. Also, the Retention_time in data set [16] is reported as 10.2 min. Further, the half-life in data set [12] was 42 min. Also, the AUC(0-inf) in data set [14] turned out to be 315 ng·h/mL. Also, in the data set with Liver microsome [19], the Stability entry is given as “Stable”.
In the case of `O=C(Nc1ccncc1)Nc1ccc(-c2nc(N3CCOCC3)nc(N3[C@@H]4COC[C@H]3[C@@H](O)C4)n2)cc1`, the Drug metabolism entry (in data set [15]; in the data set with Liver microsome [17]; with Liver microsome [18]) was “metabolite_detected” each time. In data set [7], this molecule gave a clearance of 123 mL/min/kg. The Activity stood at 93 nM in data set [1] and 9 nM in data set [2]. The Drug uptake entry with Rattus norvegicus is “metabolite_not_detected”. In addition, the Vd in data set [11] was determined as 0.9 L/kg. This molecule also yielded a Retention_time in [16] of 13.4 min. The half-life in data set [12] is 12 min. The molecule also had an AUC(0-inf) in data set [14] of 283 ng·h/mL. Besides, in the data set with Liver microsome [19], the Stability result is given as “Stable”.
